# Substitutions are numbered along the chain they refer to. Active and inactive are the calls of the source. No cut-off for these calls is given here.
# What was measured:
# [1] = biological target: T1, Muscarinic acetylcholine receptor M3 (Rattus norvegicus, UniProt P08483); test: Displacement of [3H]NMS from rat muscarinic M3 receptor expressed in CHO cells; assay type: cell-based
# [2] = species on record: Rattus norvegicus; test: Selectivity for rat muscarinic M1 receptor over rat muscarinic M3 receptor by calcium mobilization assay
# [3] = species on record: Rattus norvegicus; test: Selectivity for rat muscarinic M1 receptor over rat muscarinic M4 receptor by calcium mobilization assay
# [4] = biological target: T2, Muscarinic acetylcholine receptor M1 (Rattus norvegicus, UniProt P08482); test: Antagonist activity at rat muscarinic M1 receptor expressed in CHO cells by calcium mobilization assay; assay type: functional, cell-based
# T2 sequence (P08482 whole entry): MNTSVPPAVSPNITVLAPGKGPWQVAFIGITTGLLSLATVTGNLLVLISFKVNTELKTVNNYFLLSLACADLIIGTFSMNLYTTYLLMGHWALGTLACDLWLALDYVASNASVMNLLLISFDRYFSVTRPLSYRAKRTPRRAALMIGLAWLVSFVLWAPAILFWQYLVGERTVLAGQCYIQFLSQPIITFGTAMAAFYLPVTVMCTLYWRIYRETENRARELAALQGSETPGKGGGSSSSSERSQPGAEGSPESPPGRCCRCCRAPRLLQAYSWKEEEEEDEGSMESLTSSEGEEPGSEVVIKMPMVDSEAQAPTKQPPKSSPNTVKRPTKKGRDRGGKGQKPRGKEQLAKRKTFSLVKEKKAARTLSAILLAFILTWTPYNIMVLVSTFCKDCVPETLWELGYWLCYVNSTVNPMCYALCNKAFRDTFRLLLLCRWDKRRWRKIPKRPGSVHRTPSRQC
# [5] = biological target: T3, Muscarinic acetylcholine receptor M2 (Rattus norvegicus, UniProt P10980); test: Antagonist activity at rat muscarinic M2 receptor expressed in CHO cells by calcium mobilization assay; assay type: functional, cell-based
# T3 sequence (P10980 whole entry): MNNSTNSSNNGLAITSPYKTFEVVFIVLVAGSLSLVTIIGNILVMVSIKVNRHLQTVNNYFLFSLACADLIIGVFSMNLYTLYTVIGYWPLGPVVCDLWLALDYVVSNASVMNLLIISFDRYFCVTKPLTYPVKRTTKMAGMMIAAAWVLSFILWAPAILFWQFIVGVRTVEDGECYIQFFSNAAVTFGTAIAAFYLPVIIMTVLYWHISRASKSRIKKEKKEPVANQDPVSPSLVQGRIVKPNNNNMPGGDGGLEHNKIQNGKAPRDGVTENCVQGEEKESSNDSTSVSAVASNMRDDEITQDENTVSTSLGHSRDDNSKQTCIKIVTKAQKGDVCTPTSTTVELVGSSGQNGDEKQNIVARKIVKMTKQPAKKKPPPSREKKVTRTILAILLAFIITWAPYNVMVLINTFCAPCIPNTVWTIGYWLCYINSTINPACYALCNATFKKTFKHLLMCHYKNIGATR
# [6] = biological target: T4, Muscarinic acetylcholine receptor M4 (Rattus norvegicus, UniProt P08485); test: Displacement of [3H]NMS from rat muscarinic M4 receptor expressed in CHO cells; assay type: cell-based
# T4 sequence (P08485 whole entry): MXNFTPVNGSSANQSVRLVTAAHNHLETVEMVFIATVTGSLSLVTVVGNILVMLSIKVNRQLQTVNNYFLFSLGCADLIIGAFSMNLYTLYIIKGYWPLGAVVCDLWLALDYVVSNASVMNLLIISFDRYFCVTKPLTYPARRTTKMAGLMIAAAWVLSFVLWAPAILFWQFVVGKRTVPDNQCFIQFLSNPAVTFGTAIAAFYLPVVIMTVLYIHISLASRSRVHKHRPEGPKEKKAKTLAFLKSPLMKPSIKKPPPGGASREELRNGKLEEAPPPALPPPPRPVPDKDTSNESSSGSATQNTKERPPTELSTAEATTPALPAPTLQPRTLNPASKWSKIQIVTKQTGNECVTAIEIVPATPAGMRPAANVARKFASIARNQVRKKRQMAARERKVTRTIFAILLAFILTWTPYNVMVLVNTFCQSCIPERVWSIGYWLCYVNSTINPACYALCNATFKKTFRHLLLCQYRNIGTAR
# [7] = biological target: T5, Muscarinic acetylcholine receptor M5 (Rattus norvegicus, UniProt P08911); test: Antagonist activity at rat muscarinic M5 receptor expressed in CHO cells by calcium mobilization assay; assay type: functional, cell-based
# T5 sequence (P08911 whole entry): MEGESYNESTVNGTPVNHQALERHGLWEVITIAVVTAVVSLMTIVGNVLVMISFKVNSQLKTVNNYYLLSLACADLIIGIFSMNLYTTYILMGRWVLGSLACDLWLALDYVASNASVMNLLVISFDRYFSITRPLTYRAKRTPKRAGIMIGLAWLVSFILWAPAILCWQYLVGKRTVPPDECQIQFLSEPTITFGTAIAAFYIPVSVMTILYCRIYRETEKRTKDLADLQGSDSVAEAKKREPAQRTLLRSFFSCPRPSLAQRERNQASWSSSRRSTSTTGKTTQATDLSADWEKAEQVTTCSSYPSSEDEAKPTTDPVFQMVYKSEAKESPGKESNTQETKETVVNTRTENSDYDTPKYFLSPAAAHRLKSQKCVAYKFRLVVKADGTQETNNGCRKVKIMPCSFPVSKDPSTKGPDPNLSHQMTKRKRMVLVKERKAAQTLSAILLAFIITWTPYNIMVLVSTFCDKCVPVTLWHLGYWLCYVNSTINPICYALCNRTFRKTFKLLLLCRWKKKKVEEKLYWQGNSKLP
# [8] = species on record: Rattus norvegicus; test: Selectivity for rat muscarinic M1 receptor over rat muscarinic M5 receptor by calcium mobilization assay
# [9] = biological target: T1, Muscarinic acetylcholine receptor M3; test: Antagonist activity at rat muscarinic M3 receptor expressed in CHO cells by calcium mobilization assay; assay type: functional, cell-based
# [10] = biological target: T4, Muscarinic acetylcholine receptor M4; test: Antagonist activity at rat muscarinic M4 receptor expressed in CHO cells by calcium mobilization assay; assay type: functional, cell-based
# [11] = biological target: T3, Muscarinic acetylcholine receptor M2; test: Displacement of [3H]NMS from rat muscarinic M2 receptor expressed in CHO cells; assay type: cell-based
# [12] = biological target: T5, Muscarinic acetylcholine receptor M5; test: Displacement of [3H]NMS from rat muscarinic M5 receptor expressed in CHO cells; assay type: cell-based
# [13] = biological target: T2, Muscarinic acetylcholine receptor M1; test: Displacement of [3H]NMS from rat muscarinic M1 receptor expressed in CHO cells; assay type: cell-based
# Method in brief: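 Competition binding against the orthosteric radioligand [³H]-N-methylscopolamine on rat mAChR subtypes from CHO cell lines, with atropine as positive control. Ki values are averages of three independent experiments.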
# [14] = biological target: T6, Muscarinic acetylcholine receptor M1 (Homo sapiens) (UniProt P11229); test: Inhibition of human muscarinic M1 receptor
# T6 sequence (whole entry): T2 sequence (P08482 whole entry) with V5A, S254T, S309P, K320R, G337A, V413I
# T1 sequence (P08483 whole entry): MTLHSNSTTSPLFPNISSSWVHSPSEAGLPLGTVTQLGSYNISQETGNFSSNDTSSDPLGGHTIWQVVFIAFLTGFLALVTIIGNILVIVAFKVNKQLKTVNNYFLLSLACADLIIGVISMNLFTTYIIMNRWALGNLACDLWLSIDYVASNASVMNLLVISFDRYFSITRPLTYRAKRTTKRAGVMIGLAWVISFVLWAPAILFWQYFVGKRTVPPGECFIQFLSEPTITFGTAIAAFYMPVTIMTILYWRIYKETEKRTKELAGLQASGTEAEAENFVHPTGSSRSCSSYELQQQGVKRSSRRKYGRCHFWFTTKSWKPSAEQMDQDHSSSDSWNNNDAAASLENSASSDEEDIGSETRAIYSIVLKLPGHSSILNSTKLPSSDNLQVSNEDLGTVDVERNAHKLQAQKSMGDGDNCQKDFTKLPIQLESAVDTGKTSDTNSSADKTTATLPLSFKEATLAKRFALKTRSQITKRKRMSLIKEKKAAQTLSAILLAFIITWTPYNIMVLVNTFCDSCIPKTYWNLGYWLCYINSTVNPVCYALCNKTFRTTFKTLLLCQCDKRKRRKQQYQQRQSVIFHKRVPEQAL
Ki [1],Ratio IC50 [2],Ratio IC50 [3],IC50 [4],IC50 [5],Ki [6],IC50 [7],Ratio IC50 [8],IC50 [9],IC50 [10],Ki [11],Ki [12],Ki [13],Activity [14],Structure (SMILES)
0.0748 µM,7,> 340,0.44 µM,3.5 µM,0.445 µM,1.1 µM,2.4,3.1 µM,> 150 µM,0.338 µM,0.0857 µM,0.0127 µM,,CCN1CCN(c2ccc(NC(=O)CCC3CCCC3)cc2Cl)CC1
,> 32,> 32,4.6 µM,> 150 µM,,> 150 µM,> 32,> 150 µM,> 150 µM,,,,,CCN1CCN(c2ccc(NC(=O)C3CCCCC3)cc2Cl)CC1
,,,1.15 µM,29 µM,,13 µM,,24 µM,20 µM,,,,,CCN1CCN(c2ccc(NC(=O)[C@H]3C[C@@H]3c3ccccc3)cc2Cl)CC1
,,,5 µM,> 150 µM,,> 150 µM,,> 150 µM,66 µM,,,,,CCN1CCN(c2ccc(NC(=O)c3ccccc3)cc2Cl)CC1
,,,0.49 µM,> 150 µM,,> 150 µM,,> 150 µM,7.9 µM,,,,Active,CCCCCC(=O)Nc1ccc(N2CCN(CC)CC2)c(Cl)c1
,,,0.58 µM,,,,,,5.1 µM,,,,Active,CCCCOc1cccc(C(=O)Nc2ccc(N3CCN(CC)CC3)c(Cl)c2)c1
,,,18.8 µM,> 150 µM,,> 150 µM,,> 150 µM,> 150 µM,,,,,CCN1CCN(c2ccc(NC(=O)COCc3ccccc3)cc2Cl)CC1
,> 45,> 45,3.3 µM,> 150 µM,,> 150 µM,> 45,> 150 µM,> 150 µM,,,,,CCN1CCN(c2ccc(NC(=O)COc3ccccc3)cc2Cl)CC1
,> 26,> 26,5.6 µM,> 150 µM,,> 150 µM,> 26,> 150 µM,> 150 µM,,,,,CCN1CCN(c2ccc(NC(=O)Cc3ccc(F)cc3)cc2Cl)CC1
,20,20,,,,,20,,,,,,,CN1CCN(CC(=O)N2c3ccccc3C(=O)Nc3cccnc32)CC1
,63,16,1.1 µM,52 µM,,7.6 µM,6.9,70 µM,18 µM,,,,,CCN1CCN(c2ccc(NC(=O)CCc3ccccc3)cc2Cl)CC1
,,,> 150 µM,> 150 µM,,> 150 µM,,> 150 µM,> 150 µM,,,,,CCN1CCN(c2ccc(NC(=O)CC(C)(C)C)cc2Cl)CC1

Structure (SMILES),Ki [1],Ratio IC50 [2],Ratio IC50 [3],IC50 [4],IC50 [5],Ki [6],IC50 [7],Ratio IC50 [8],IC50 [9],IC50 [10],Ki [11],Ki [12],Ki [13],Activity [14]
CCCC(=O)Nc1ccc(N2CCN(CC)CC2)c(Cl)c1,,,,> 150 µM,> 150 µM,,> 150 µM,,> 150 µM,> 150 µM,,,,

# Reference: ChEMBL document CHEMBL1143155, “Synthesis and SAR of selective muscarinic acetylcholine receptor subtype 1 (M1 mAChR) antagonists” (Bioorg Med Chem Lett, 2008)
